Measurements pooled from the literature.
Lines come from different studies, so protocols differ.
EGFR: Epidermal growth factor receptor (EGFR, Homo sapiens, UniProt P00533)
EGFR G719S: Epidermal growth factor receptor (EGFR, Homo sapiens, UniProt P00533, G719S)
EGFR T790M: Epidermal growth factor receptor (EGFR, Homo sapiens, UniProt P00533, T790M)

With `CNC(=O)c1ccccc1Nc1nc(Nc2ccc(CO)nc2)ncc1Cl` the remaining activity was 26% (EGFR; enzyme activity, inhibitor, radiometric; 1 µM).
`C[C@H]1CC[C@H](n2c3cnccc3c3cnc(Nc4ccc5c(n4)CCN(C(=O)CO)C5)nc32)CC1` gave a remaining signal of 93% (Epidermal growth factor receptor (EGFR, Homo sapiens, UniProt P00533, L858R/T790M); cell-free assay; 1 µM).
`CS(=O)(=NC#N)c1ccccc1Nc1nc(Nc2ccnc(CO)c2)ncc1Cl` (stereo not drawn) gave a remaining activity of 99.4% (EGFR; enzyme activity, inhibitor, radiometric; 1 µM).
`CO[C@@H]1[C@H](N(C)C(=O)c2ccccc2)C[C@H]2O[C@]1(C)n1c3ccccc3c3c4c(c5c6ccccc6n2c5c31)C(=O)NC4` has an inhibition of 10% (Epidermal growth factor receptor (EGFR, Homo sapiens, UniProt P00533, del747-752/P753S); enzyme activity, inhibitor; 1 µM).
The remaining binding of `N#Cc1ccc(NC(=O)Nc2ccccc2)cc1` is reported as 87% (EGFR; cell-free assay, competition with immobilised ligand; 25 µM).
`CC#CC(=O)N1CCC[C@H]1c1nc(-c2ccc(C(=O)Nc3ccccn3)cc2)c2c(N)nccn12` gave an inhibition of 0% (Epidermal growth factor receptor (EGFR, Homo sapiens, UniProt P00533, del746-750); enzyme activity, inhibitor; 1 µM).
With `C#Cc1cnc(Nc2ccc(CO)cc2)nc1Nc1ccccc1C(=O)NC` the remaining activity was 10.1% (EGFR; enzyme activity, inhibitor, radiometric; 1 µM).
For `COc1ccc2[nH]c3c4[nH]c5ccc(OC)cc5c4c4c(c3c2c1)C(=O)NC4=O`, the remaining binding was 71% (Epidermal growth factor receptor (EGFR, Homo sapiens, UniProt P00533, L861Q); binding; 1 µM).
The inhibition of `C=CC(=O)N1CCC([C@@H]2CCNc3c(C(N)=O)c(-c4ccc(Oc5ccccc5)cc4)nn32)CC1` is reported as 95% (EGFR G719S; cell-free assay; 1 µM).
For `Cc1ccc(NC(=O)c2ccnc(C(F)(F)F)c2)cc1-c1cc(OCCO)nc(N2CCOCC2)c1`, the remaining binding was 100% (EGFR G719S; binding; 1 µM).
The remaining signal of `C#Cc1cnc(Nc2ccnc(CO)c2)nc1Nc1ccccc1S(C)(=O)=NC#N` (stereo not drawn) is reported as 63% (Epidermal growth factor receptor (EGFR, Homo sapiens, UniProt P00533, L858R); cell-free assay; 1 µM).
`CCCCC(=O)Nc1ccc(-c2ccc3ncn(CCC)c(=O)c3c2)cn1` gave a remaining binding of 100% (EGFR T790M; binding, competition with immobilised ligand; 0.5 µM).
`CN1CCN(C(=O)c2ccc(NC(=O)Nc3ccc(N(C)c4ccnc(Nc5ccc(CS(C)(=O)=O)cc5)n4)cc3)cc2)CC1` has a remaining binding of 100% (Epidermal growth factor receptor (EGFR, Homo sapiens, UniProt P00533, del752-759); binding; 1 µM).
`C1=C/COCc2cc(ccc2OCCN2CCCC2)Nc2nccc(n2)-c2cccc(c2)COC/1` has a remaining binding of 67% (Epidermal growth factor receptor (EGFR, Homo sapiens, UniProt P00533, A750P/del747-749); binding; 0.1 µM).
`COc1ccc2oc(-c3ccc4nc(N)oc4c3)c/c(=N\c3ccccc3NC(=O)CCN)c2c1` gave a remaining signal of 99% (EGFR T790M; cell-free assay; 1 µM).
